Values after ≈ are worked out from the molar mass of the structure shown. Active and inactive are the calls of the source. The rule behind the calls is not given here.
Tests used:
Pseudomonas aeruginosa [1] = assay: Antimicrobial activity against Pseudomonas aeruginosa PAO1 harboring DNA oxidative repair system mutT mutant gene selected in presence of ciprofloxacin by Etest; type: functional
Procedure, shortened: (§1)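 Resistant colonies picked from population-analysis plates (5% blood agar with twofold antibiotic dilutions) and passaged three times in antibiotic-free LB before Etest MIC determination. MIC is the mean of four colonies, two successive determinations per colony; PAO1 after tobramycin selection is the mean of two colonies.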

Pseudomonas aeruginosa [2] = assay: Antimicrobial activity against Pseudomonas aeruginosa PAO1 harboring DNA oxidative repair system mutT mutant gene complemented with wild type DNA oxidative repair system mutT gene; type: functional, organism-based
Pseudomonas aeruginosa [3] = assay: Antimicrobial activity against Pseudomonas aeruginosa PAO1 harboring DNA oxidative repair system mutY mutant gene complemented with wild type DNA oxidative repair system mutY gene; type: functional, organism-based
Pseudomonas aeruginosa [4] = assay: Antimicrobial activity against Pseudomonas aeruginosa PAO1 by Etest; type: functional
Procedure, shortened: (§2)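 MICs by Etest per manufacturer's instructions on P. aeruginosa strains grown in LB; plates incubated at 37°C.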

Pseudomonas aeruginosa [5] = assay: Antimicrobial activity against Pseudomonas aeruginosa PAO1 harboring DNA oxidative repair system deltamutY::Gm mutant gene by Etest; type: functional; procedure, shortened: as §2
Pseudomonas aeruginosa [6] = assay: Antimicrobial activity against Pseudomonas aeruginosa PAO1 harboring DNA oxidative repair system deltamutT::Gm mutant gene by Etest; type: functional; procedure, shortened: as §2
Pseudomonas aeruginosa [7] = assay: Antimicrobial activity against Pseudomonas aeruginosa PAO1 harboring DNA oxidative repair system deltamutM::Gm mutant gene by Etest; type: functional; procedure, shortened: as §2
Pseudomonas aeruginosa [8] = assay: Antimicrobial activity against Pseudomonas aeruginosa PAO1 assessed as microbial doubling time; type: functional
Procedure, shortened: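 Overnight LB cultures diluted to OD600 0.01 in LB and grown at 37°C. OD600 read every 20 min until stationary phase. OD600 plotted against time on a semilog scale, and doubling time taken from the slope of the straight exponential-phase segment. Value is the mean of three separate cultures ± standard deviation.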

Pseudomonas aeruginosa [9] = assay: Antimicrobial activity against Pseudomonas aeruginosa PAO1 harboring DNA oxidative repair system deltamutY::Gm mutant gene assessed as doubling time; type: functional
Procedure, shortened: (§3)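 Overnight LB cultures adjusted to OD600 0.01 and grown at 37°C; OD600 read every 20 min to stationary phase. Doubling time taken from the slope of the exponential phase on a semilog plot; mean ± SD of three individual cultures.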

Pseudomonas aeruginosa [10] = assay: Antimicrobial activity against Pseudomonas aeruginosa PAO1 harboring DNA oxidative repair system deltamutT::Gm mutant gene assessed as doubling time; type: functional; procedure, shortened: as §3
Pseudomonas aeruginosa [11] = assay: Antimicrobial activity against Pseudomonas aeruginosa PAO1 harboring DNA oxidative repair system deltamutM::Gm mutant gene assessed as doubling time; type: functional; procedure, shortened: as §3
Pseudomonas aeruginosa [12] = assay: Antimicrobial activity against Pseudomonas aeruginosa PAO1 harboring DNA oxidative repair system […] mutant gene complemented with wild type DNA oxidative repair system mutY gene; type: functional, organism-based
Pseudomonas aeruginosa [13] = assay: Antimicrobial activity against Pseudomonas aeruginosa PAO1 selected in presence of Ceftazidime by Etest; type: functional; procedure, shortened: as §1
Pseudomonas aeruginosa [14] = assay: Antimicrobial activity against Pseudomonas aeruginosa PAO1 harboring DNA oxidative repair system mutY mutant gene selected in presence of Ceftazidime by Etest; type: functional; procedure, shortened: as §1
Pseudomonas aeruginosa [15] = assay: Antimicrobial activity against Pseudomonas aeruginosa PAO1 harboring DNA oxidative repair system mutM mutant gene selected in presence of Ceftazidime by Etest; type: functional; procedure, shortened: as §1
Pseudomonas aeruginosa [16] = assay: Antimicrobial activity against Pseudomonas aeruginosa PAO1 harboring DNA oxidative repair system mutT mutant gene selected in presence of Ceftazidime by Etest; type: functional; procedure, shortened: as §1
Pseudomonas aeruginosa [17] = assay: Antimicrobial activity against Pseudomonas aeruginosa PAO1 selected in presence of tobramycin by Etest; type: functional; procedure, shortened: as §1
Pseudomonas aeruginosa [18] = assay: Antimicrobial activity against Pseudomonas aeruginosa PAO1 harboring DNA oxidative repair system mutY mutant gene selected in presence of tobramycin by Etest; type: functional; procedure, shortened: as §1
Pseudomonas aeruginosa [19] = assay: Antimicrobial activity against Pseudomonas aeruginosa PAO1 harboring DNA oxidative repair system mutM mutant gene selected in presence of tobramycin by Etest; type: functional; procedure, shortened: as §1
Pseudomonas aeruginosa [20] = assay: Antimicrobial activity against Pseudomonas aeruginosa PAO1 harboring DNA oxidative repair system mutT mutant gene selected in presence of tobramycin by Etest; type: functional; procedure, shortened: as §1
Pseudomonas aeruginosa [21] = assay: Antimicrobial activity against Pseudomonas aeruginosa PAO1 selected in presence of ciprofloxacin by Etest; type: functional; procedure, shortened: as §1
Pseudomonas aeruginosa [22] = assay: Antimicrobial activity against Pseudomonas aeruginosa PAO1 harboring DNA oxidative repair system mutY mutant gene selected in presence of ciprofloxacin by Etest; type: functional; procedure, shortened: as §1
Pseudomonas aeruginosa [23] = assay: Antimicrobial activity against Pseudomonas aeruginosa PAO1 harboring DNA oxidative repair system mutM mutant gene selected in presence of ciprofloxacin by Etest; type: functional; procedure, shortened: as §1
Pseudomonas aeruginosa [24] = assay: Selectivity ratio of MIC for Pseudomonas aeruginosa PAO1 harboring DNA oxidative repair system mutY mutant gene selected in presence of tobramycin to MIC for Pseudomonas aeruginosa PAO1 harboring DNA oxidative repair system mutY mutant gene; type: functional
Pseudomonas aeruginosa [25] = assay: Selectivity ratio of MIC for Pseudomonas aeruginosa PAO1 harboring DNA oxidative repair system mutT mutant gene selected in presence of tobramycin to MIC for Pseudomonas aeruginosa PAO1 harboring DNA oxidative repair system mutT mutant gene; type: functional

Structure (SMILES): NC[C@H]1O[C@H](O[C@H]2[C@H](O)[C@@H](O[C@H]3O[C@H](CO)[C@@H](O)[C@H](N)[C@H]3O)[C@H](N)C[C@@H]2N)[C@H](N)C[C@@H]1O [TOBRAMYCIN]
- MIC (Pseudomonas aeruginosa [1]): 1.25 µg/mL
- Activity (Pseudomonas aeruginosa [2]): Active
- Activity (Pseudomonas aeruginosa [3]): Active
- MIC (Pseudomonas aeruginosa [4]): 1.5 µg/mL (≈ 3.21 µM)
- MIC (Pseudomonas aeruginosa [5]): 1.5 µg/mL (≈ 3.21 µM)
- MIC (Pseudomonas aeruginosa [6]): 1.5 µg/mL (≈ 3.21 µM)
- MIC (Pseudomonas aeruginosa [7]): 1.5 µg/mL (≈ 3.21 µM)
- Time (Pseudomonas aeruginosa [8]): 26 min
- Time (Pseudomonas aeruginosa [9]): 25.7 min
- Time (Pseudomonas aeruginosa [10]): 27.7 min
- Time (Pseudomonas aeruginosa [11]): 27.3 min
- Activity (Pseudomonas aeruginosa [12]): Active
- MIC (Pseudomonas aeruginosa [13]): 1.75 µg/mL
- MIC (Pseudomonas aeruginosa [14]): 2 µg/mL
- MIC (Pseudomonas aeruginosa [15]): 2 µg/mL
- MIC (Pseudomonas aeruginosa [16]): 2 µg/mL
- MIC (Pseudomonas aeruginosa [17]): 6 µg/mL
- MIC (Pseudomonas aeruginosa [18]): 3.75 µg/mL
- MIC (Pseudomonas aeruginosa [19]): 3.5 µg/mL
- MIC (Pseudomonas aeruginosa [20]): 0.9 µg/mL
- MIC (Pseudomonas aeruginosa [21]): 1.06 µg/mL
- MIC (Pseudomonas aeruginosa [22]): 1.37 µg/mL
- MIC (Pseudomonas aeruginosa [23]): 1.19 µg/mL

Structure (SMILES): C[C@H]1[C@H](NC(=O)/C(=N\OC(C)(C)C(=O)O)c2csc(N)n2)C(=O)N1S(=O)(=O)O [AZTREONAM]
- Activity (Pseudomonas aeruginosa [3]): Active
- MIC (Pseudomonas aeruginosa [4]): 1.5 µg/mL (≈ 3.44 µM)
- MIC (Pseudomonas aeruginosa [5]): 1 µg/mL (≈ 2.3 µM)
- MIC (Pseudomonas aeruginosa [6]): 1.5 µg/mL (≈ 3.44 µM)
- MIC (Pseudomonas aeruginosa [7]): 1.5 µg/mL (≈ 3.44 µM)
- Time (Pseudomonas aeruginosa [8]): 26 min
- Time (Pseudomonas aeruginosa [9]): 25.7 min
- Time (Pseudomonas aeruginosa [10]): 27.7 min
- Time (Pseudomonas aeruginosa [11]): 27.3 min
- Activity (Pseudomonas aeruginosa [12]): Active

Structure (SMILES): O=C(O)c1cn(C2CC2)c2cc(N3CCNCC3)c(F)cc2c1=O [CIPROFLOXACIN]
- MIC (Pseudomonas aeruginosa [1]): 0.75 µg/mL
- MIC (Pseudomonas aeruginosa [4]): 0.19 µg/mL (≈ 0.573 µM)
- MIC (Pseudomonas aeruginosa [5]): 0.19 µg/mL (≈ 0.573 µM)
- MIC (Pseudomonas aeruginosa [7]): 0.19 µg/mL (≈ 0.573 µM)
- Time (Pseudomonas aeruginosa [8]): 26 min
- Time (Pseudomonas aeruginosa [9]): 25.7 min
- Time (Pseudomonas aeruginosa [10]): 27.7 min
- Time (Pseudomonas aeruginosa [11]): 27.3 min
- MIC (Pseudomonas aeruginosa [14]): 0.17 µg/mL
- MIC (Pseudomonas aeruginosa [15]): 0.13 µg/mL
- MIC (Pseudomonas aeruginosa [16]): 0.16 µg/mL
- MIC (Pseudomonas aeruginosa [17]): 0.32 µg/mL
- MIC (Pseudomonas aeruginosa [18]): 0.16 µg/mL
- MIC (Pseudomonas aeruginosa [19]): 0.11 µg/mL
- MIC (Pseudomonas aeruginosa [20]): 0.08 µg/mL
- MIC (Pseudomonas aeruginosa [21]): 0.75 µg/mL
- MIC (Pseudomonas aeruginosa [22]): 0.75 µg/mL
- MIC (Pseudomonas aeruginosa [23]): 0.88 µg/mL

Structure (SMILES): CC(C)(O/N=C(\C(=O)N[C@@H]1C(=O)N2C(C(=O)[O-])=C(C[n+]3ccccc3)CS[C@H]12)c1csc(N)n1)C(=O)O [CEFTAZIDIME]
- MIC (Pseudomonas aeruginosa [1]): 0.44 µg/mL
- MIC (Pseudomonas aeruginosa [4]): 2 µg/mL (≈ 3.66 µM)
- MIC (Pseudomonas aeruginosa [5]): 1.5 µg/mL (≈ 2.74 µM)
- MIC (Pseudomonas aeruginosa [6]): 2 µg/mL (≈ 3.66 µM)
- MIC (Pseudomonas aeruginosa [7]): 1.5 µg/mL (≈ 2.74 µM)
- Time (Pseudomonas aeruginosa [8]): 26 min
- Time (Pseudomonas aeruginosa [9]): 25.7 min
- Time (Pseudomonas aeruginosa [10]): 27.7 min
- Time (Pseudomonas aeruginosa [11]): 27.3 min
- MIC (Pseudomonas aeruginosa [13]): 20 µg/mL
- MIC (Pseudomonas aeruginosa [14]): 18 µg/mL
- MIC (Pseudomonas aeruginosa [15]): 26 µg/mL
- MIC (Pseudomonas aeruginosa [16]): 18 µg/mL
- MIC (Pseudomonas aeruginosa [17]): 0.5 µg/mL
- MIC (Pseudomonas aeruginosa [18]): 0.69 µg/mL
- MIC (Pseudomonas aeruginosa [19]): 0.63 µg/mL
- MIC (Pseudomonas aeruginosa [20]): 0.38 µg/mL
- MIC (Pseudomonas aeruginosa [21]): 0.44 µg/mL
- MIC (Pseudomonas aeruginosa [22]): 0.47 µg/mL
- MIC (Pseudomonas aeruginosa [23]): 0.44 µg/mL

Structure (SMILES): O=C(N[C@H](CO)[C@H](O)c1ccc([N+](=O)[O-])cc1)C(Cl)Cl [CHLORAMPHENICOL]
- MIC (Pseudomonas aeruginosa [1]): 256 µg/mL
- fold change (FC) (Pseudomonas aeruginosa [24]): 2
- fold change (FC) (Pseudomonas aeruginosa [25]): 3
- MIC (Pseudomonas aeruginosa [17]): 28 µg/mL
- MIC (Pseudomonas aeruginosa [18]): 86 µg/mL
- MIC (Pseudomonas aeruginosa [19]): 56 µg/mL
- MIC (Pseudomonas aeruginosa [20]): 20 µg/mL
- MIC (Pseudomonas aeruginosa [21]): 256 µg/mL
- MIC (Pseudomonas aeruginosa [22]): 256 µg/mL
- MIC (Pseudomonas aeruginosa [23]): 256 µg/mL

Structure (SMILES): CCN1CCN(C(=O)N[C@@H](C(=O)N[C@@H]2C(=O)N3[C@@H]2SC(C)(C)[C@@H]3C(=O)O)c2ccccc2)C(=O)C1=O [PIPERACILLIN]
- Activity (Pseudomonas aeruginosa [3]): Active
- MIC (Pseudomonas aeruginosa [4]): 2 µg/mL (≈ 3.86 µM)
- MIC (Pseudomonas aeruginosa [5]): 2 µg/mL (≈ 3.86 µM)
- MIC (Pseudomonas aeruginosa [6]): 2 µg/mL (≈ 3.86 µM)
- MIC (Pseudomonas aeruginosa [7]): 2 µg/mL (≈ 3.86 µM)
- Time (Pseudomonas aeruginosa [8]): 26 min
- Time (Pseudomonas aeruginosa [9]): 25.7 min
- Time (Pseudomonas aeruginosa [10]): 27.7 min
- Time (Pseudomonas aeruginosa [11]): 27.3 min
- Activity (Pseudomonas aeruginosa [12]): Active

Structure (SMILES): CN(C)[C@@H]1C(O)=C(C(N)=O)C(=O)[C@@]2(O)C(O)=C3C(=O)c4c(O)cccc4[C@@](C)(O)[C@H]3C[C@@H]12 [TETRACYCLINE]
- MIC (Pseudomonas aeruginosa [1]): 256 µg/mL
- MIC (Pseudomonas aeruginosa [17]): 10 µg/mL
- MIC (Pseudomonas aeruginosa [18]): 5.5 µg/mL
- MIC (Pseudomonas aeruginosa [19]): 18 µg/mL
- MIC (Pseudomonas aeruginosa [20]): 4.25 µg/mL
- MIC (Pseudomonas aeruginosa [21]): 256 µg/mL
- MIC (Pseudomonas aeruginosa [22]): 256 µg/mL
- MIC (Pseudomonas aeruginosa [23]): 256 µg/mL
